In ChEMBL document CHEMBL4138150, “Quinoline derivatives bearing pyrazole moiety: Synthesis and biological evaluation as possible antibacterial and antifungal agents” (2018):
Converted amounts (≈) assume the structure as drawn.

Tests used:
Bacillus subtilis [1] = assay: Antimicrobial activity against Bacillus subtilis RCMB 010063 assessed as diameter of zone inhibition at 5 mg/ml after 24 hrs by agar well diffusion assay; format: functional; conditions: RCMB 010063, 24 h, read-out: DIZ
Procedure, shortened: (§1)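 Agar well diffusion: 100 µL of 1 x10^8 CFU/mL bacteria was spread on nutrient agar. 10 mm wells received 100 µL of compound at 5 mg/mL in DMSO, or ampicillin or gentamycin standards at 1 mg/mL. DMSO served as negative control. Plates were incubated 24 h at 37 °C. Inhibition zone diameter (mm) was measured as the mean of triplicates.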

Aspergillus clavatus [2] = assay: Antimicrobial activity against Aspergillus clavatus RCMB 02593 after 72 hrs by macro-tube dilution technique; format: functional; conditions: RCMB 02593, 72 h
Procedure, shortened: (§2)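 Twofold macro-tube dilution following NCCLS guidance, run in malt extract broth. 10 mg compound in 2.0 mL DMSO in tube 1 was serially diluted 1:1 through tube 14 into 1.0 mL broth; tube 15 was the control. Culture was suspended to turbidity in 5.0 mL broth, 0.2 mL was diluted into 40 mL, and 1.0 mL was added per tube. Incubation was 72 h at 30 °C. MIC was the lowest concentration with no growth.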

Aspergillus fumigatus [3] = assay: Antimicrobial activity against Aspergillus fumigatus RCMB 02564 assessed as diameter of zone inhibition at 5 mg/ml after 72 hrs by agar well diffusion assay; format: functional; conditions: RCMB 02564, 72 h, read-out: DIZ
Procedure, shortened: (§3)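 Fungi (1 x10^6 CFU/mL, 100 µL) were spread on Sabouraud dextrose agar. 10 mm wells were loaded with 100 µL of test solution at 5 mg/mL in DMSO, or amphotericin B standard at 1 mg/mL. A DMSO negative control was included. Plates were incubated 72 h at 28 °C. Inhibition zone diameter (mm) was recorded as the average of triplicate runs.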

Candida albicans [4] = assay: Antimicrobial activity against Candida albicans RCMB 05035 after 72 hrs by macro-tube dilution technique; format: functional; conditions: RCMB 05035, 72 h; procedure, shortened: as §2
Klebsiella pneumoniae [5] = assay: Antimicrobial activity against Klebsiella pneumoniae RCMB 010093 after overnight incubation by macro-tube dilution technique; format: functional
Procedure, shortened: (§4)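 Macro-tube twofold dilution following NCCLS guidance, run in nutrient broth. The first tube held 10 mg compound in 2.0 mL DMSO and was serially halved 1:1 into 1.0 mL broth through tube 14; tube 15 was the control. The inoculum was suspended to turbidity in 5.0 mL broth, 0.2 mL was diluted into 40 mL, and 1.0 mL was added per tube. Tubes were incubated overnight at 37 °C. MIC was the lowest concentration with no growth.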

Staphylococcus aureus [6] = assay: Antimicrobial activity against Staphylococcus aureus RCMB 010027 after overnight incubation by macro-tube dilution technique; format: functional; procedure, shortened: as §4
Shigella flexneri [7] = assay: Antimicrobial activity against Shigella flexneri RCMB 0100542 after overnight incubation by macro-tube dilution technique; format: functional; procedure, shortened: as §4
[8] = test system: Staphylococcus epidermidis; assay: Antimicrobial activity against Staphylococcus epidermidis RCMB 010024 after overnight incubation by macro-tube dilution technique; format: functional; procedure, shortened: as §4
Candida albicans [9] = assay: Antimicrobial activity against Candida albicans RCMB 05035 assessed as diameter of zone inhibition at 5 mg/ml after 72 hrs by agar well diffusion assay; format: functional; conditions: RCMB 05035, 72 h, read-out: DIZ; procedure, shortened: as §3
Aspergillus fumigatus [10] = assay: Antimicrobial activity against Aspergillus fumigatus RCMB 02564 after 72 hrs by macro-tube dilution technique; format: functional; conditions: RCMB 02564, 72 h; procedure, shortened: as §2
Bacillus subtilis [11] = assay: Antimicrobial activity against Bacillus subtilis RCMB 010063 after overnight incubation by macro-tube dilution technique; format: functional; procedure, shortened: as §4
Staphylococcus aureus [12] = assay: Antimicrobial activity against Staphylococcus aureus RCMB 010027 assessed as diameter of zone inhibition at 5 mg/ml after 24 hrs by agar well diffusion assay; format: functional; conditions: RCMB 010027, 24 h, read-out: DIZ; procedure, shortened: as §1
Proteus vulgaris [13] = assay: Antimicrobial activity against Proteus vulgaris RCMB 010085 assessed as diameter of zone inhibition at 5 mg/ml after 24 hrs by agar well diffusion assay; format: functional; conditions: RCMB 010085, 24 h, read-out: DIZ; procedure, shortened: as §1
Shigella flexneri [14] = assay: Antimicrobial activity against Shigella flexneri RCMB 0100542 assessed as diameter of zone inhibition at 5 mg/ml after 24 hrs by agar well diffusion assay; format: functional; conditions: RCMB 0100542, 24 h, read-out: DIZ; procedure, shortened: as §1
Klebsiella pneumoniae [15] = assay: Antimicrobial activity against Klebsiella pneumoniae RCMB 010093 assessed as diameter of zone inhibition at 5 mg/ml after 24 hrs by agar well diffusion assay; format: functional; conditions: RCMB 010093, 24 h, read-out: DIZ; procedure, shortened: as §1
Proteus vulgaris [16] = assay: Antimicrobial activity against Proteus vulgaris RCMB 010085 after overnight incubation by macro-tube dilution technique; format: functional; procedure, shortened: as §4
[17] = test system: Staphylococcus epidermidis; assay: Potency index, ratio of Amphotericin B IC50 to compound IC50 for Staphylococcus epidermidis RCMB 010024; format: functional
Aspergillus clavatus [18] = assay: Antimicrobial activity against Aspergillus clavatus RCMB 02593 assessed as diameter of zone inhibition at 5 mg/ml after 72 hrs by agar well diffusion assay; format: functional; conditions: RCMB 02593, 72 h, read-out: DIZ; procedure, shortened: as §3
[19] = test system: Staphylococcus epidermidis; assay: Antimicrobial activity against Staphylococcus epidermidis RCMB 010024 assessed as diameter of zone inhibition at 5 mg/ml after 24 hrs by agar well diffusion assay; format: functional; conditions: RCMB 010024, 24 h, read-out: DIZ; procedure, shortened: as §1
Staphylococcus aureus [20] = assay: Antimicrobial activity against Staphylococcus aureus RCMB 010027 assessed as diameter of zone inhibition at 1 mg/ml after 24 hrs by agar well diffusion assay; format: functional; conditions: RCMB 010027, 24 h, read-out: DIZ
Bacillus subtilis [21] = assay: Antimicrobial activity against Bacillus subtilis RCMB 010063 assessed as diameter of zone inhibition at 1 mg/ml after 24 hrs by agar well diffusion assay; format: functional; conditions: RCMB 010063, 24 h, read-out: DIZ
[22] = test system: Staphylococcus epidermidis; assay: Antimicrobial activity against Staphylococcus epidermidis RCMB 010024 assessed as diameter of zone inhibition at 1 mg/ml after 24 hrs by agar well diffusion assay; format: functional; conditions: RCMB 010024, 24 h, read-out: DIZ
Klebsiella pneumoniae [23] = assay: Antimicrobial activity against Klebsiella pneumoniae RCMB 010093 assessed as diameter of zone inhibition at 1 mg/ml after 24 hrs by agar well diffusion assay; format: functional, organism-based
Procedure, shortened: (§5)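 Agar well diffusion on nutrient agar spread with 100 µL of bacterial suspension at 1 x10^8 CFU/mL. Wells 10 mm wide were loaded with 100 µL of solution: test compounds at 5 mg/mL in DMSO, ampicillin or gentamycin standards at 1 mg/mL, DMSO negative control. Plates were incubated 24 h at 37 °C, and inhibition zone diameter (mm) was averaged over triplicates.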

Shigella flexneri [24] = assay: Antimicrobial activity against Shigella flexneri RCMB 0100542 assessed as diameter of zone inhibition at 1 mg/ml after 24 hrs by agar well diffusion assay; format: functional, organism-based; procedure, shortened: as §5
Proteus vulgaris [25] = assay: Antimicrobial activity against Proteus vulgaris RCMB 010085 assessed as diameter of zone inhibition at 1 mg/ml after 24 hrs by agar well diffusion assay; format: functional, organism-based; procedure, shortened: as §5
Aspergillus clavatus [26] = assay: Potency index, ratio of Amphotericin B IC50 to compound IC50 for Aspergillus clavatus RCMB 02593; format: functional
Proteus vulgaris [27] = assay: Potency index, ratio of Gentamycin IC50 to compound IC50 for Proteus vulgaris RCMB 010085; format: functional
Shigella flexneri [28] = assay: Potency index, ratio of Gentamycin IC50 to compound IC50 for Shigella flexneri RCMB 0100542; format: functional
Candida albicans [29] = assay: Potency index, ratio of Amphotericin B IC50 to compound IC50 for Candida albicans RCMB 05035; format: functional
Aspergillus fumigatus [30] = assay: Antimicrobial activity against Aspergillus fumigatus RCMB 02564 assessed as diameter of zone inhibition at 1 mg/ml after 72 hrs by agar well diffusion assay; format: functional; conditions: RCMB 02564, 72 h, read-out: DIZ
Candida albicans [31] = assay: Antimicrobial activity against Candida albicans RCMB 05035 assessed as diameter of zone inhibition at 1 mg/ml after 72 hrs by agar well diffusion assay; format: functional; conditions: RCMB 05035, 72 h, read-out: DIZ
Aspergillus clavatus [32] = assay: Antimicrobial activity against Aspergillus clavatus RCMB 02593 assessed as diameter of zone inhibition at 1 mg/ml after 72 hrs by agar well diffusion assay; format: functional; conditions: RCMB 02593, 72 h, read-out: DIZ

Compound | zone of inhibition at 5000 µg/mL (Bacillus subtilis [1]) | MIC (Aspergillus clavatus [2]) | zone of inhibition at 5000 µg/mL (Aspergillus fumigatus [3]) | MIC (Candida albicans [4]) | MIC (Klebsiella pneumoniae [5]) | MIC (Staphylococcus aureus [6]) | MIC (Shigella flexneri [7]) | MIC [8] | zone of inhibition at 5000 µg/mL (Candida albicans [9]) | MIC (Aspergillus fumigatus [10]) | MIC (Bacillus subtilis [11]) | zone of inhibition at 5000 µg/mL (Staphylococcus aureus [12]) | zone of inhibition at 5000 µg/mL (Proteus vulgaris [13]) | zone of inhibition at 5000 µg/mL (Shigella flexneri [14]) | zone of inhibition at 5000 µg/mL (Klebsiella pneumoniae [15]) | MIC (Proteus vulgaris [16]) | zone of inhibition at 5000 µg/mL (Aspergillus clavatus [18]) | zone of inhibition at 5000 µg/mL [19] | other results
COc1ccc(C2CC(c3ccc(Oc4ccc5ccccc5n4)cc3)=NN2c2ccccc2)cc1 (centres undefined) | 28.7 mm | 3.9 µg/mL (≈ 8.27 µM) | 23.5 mm | 0.48 µg/mL (≈ 1.02 µM) | 3.9 µg/mL (≈ 8.27 µM) | 0.24 µg/mL (≈ 0.509 µM) | 0.48 µg/mL (≈ 1.02 µM) | 0.24 µg/mL (≈ 0.509 µM) | 23.5 mm | 1.95 µg/mL (≈ 4.14 µM) | 0.06 µg/mL (≈ 0.127 µM) | 29 mm | 24.5 mm | 23.3 mm | 26.1 mm | 9.9 µg/mL (≈ 21 µM) | 22.9 mm | 26.2 mm | Ratio [17]: 2
CC1(C)S[C@@H]2[C@H](NC(=O)[C@H](N)c3ccccc3)C(=O)N2[C@H]1C(=O)O [AMPICILLIN] | – | – | – | – | – | 0.06 µg/mL (≈ 0.172 µM) | – | 0.48 µg/mL (≈ 1.37 µM) | – | – | 0.007 µg/mL (≈ 0.02 µM) | – | – | – | – | – | – | – | zone of inhibition at 1000 µg/mL (Staphylococcus aureus [20]): 28.9 mm; zone of inhibition at 1000 µg/mL (Bacillus subtilis [21]): 34.6 mm; zone of inhibition at 1000 µg/mL [22]: 25.4 mm
GENTAMICIN | – | – | – | – | 0.24 µg/mL | – | 0.48 µg/mL | – | – | – | – | – | – | – | – | 1.95 µg/mL | – | – | inhibition zone (IZ) (Klebsiella pneumoniae [23]): 26.3 mm; inhibition zone (IZ) (Shigella flexneri [24]): 24.8 mm; inhibition zone (IZ) (Proteus vulgaris [25]): 23.4 mm
N#Cc1c(-c2ccc(Cl)cc2Cl)nn(-c2ccc3ccccc3n2)c1N | 25.8 mm | 0.49 µg/mL (≈ 1.29 µM) | 20.9 mm | 0.12 µg/mL (≈ 0.316 µM) | 0.49 µg/mL (≈ 1.29 µM) | 0.49 µg/mL (≈ 1.29 µM) | 0.12 µg/mL (≈ 0.316 µM) | 0.49 µg/mL (≈ 1.29 µM) | 24.8 mm | 0.98 µg/mL (≈ 2.58 µM) | 0.12 µg/mL (≈ 0.316 µM) | 21.6 mm | 20.6 mm | 23.2 mm | 21.6 mm | 0.98 µg/mL (≈ 2.58 µM) | 22.3 mm | 22.3 mm | Ratio (Aspergillus clavatus [26]): 4; Ratio (Proteus vulgaris [27]): 2; Ratio (Shigella flexneri [28]): 4; Ratio (Candida albicans [29]): 4
C[C@@H]1[C@H](O)[C@@H](C)/C=C/C=C/C=C/C=C/C=C/C=C/C=C/[C@H](O[C@@H]2O[C@H](C)[C@@H](O)[C@H](N)[C@@H]2O)C[C@@H]2O[C@](O)(C[C@@H](O)C[C@@H](O)[C@H](O)CC[C@@H](O)C[C@@H](O)CC(=O)O[C@H]1C)C[C@H](O)[C@H]2C(=O)O [AMPHOTERICIN B] | – | 1.95 µg/mL (≈ 2.11 µM) | – | 0.48 µg/mL (≈ 0.519 µM) | – | – | – | – | – | 0.97 µg/mL (≈ 1.05 µM) | – | – | – | – | – | – | – | – | zone of inhibition at 1000 µg/mL (Aspergillus fumigatus [30]): 23.7 mm; zone of inhibition at 1000 µg/mL (Candida albicans [31]): 26.4 mm; zone of inhibition at 1000 µg/mL (Aspergillus clavatus [32]): 21.9 mm
